Measurements: ChEMBL document CHEMBL3616408, “Elaboration of a fragment library hit produces potent and selective aspartate semialdehyde dehydrogenase inhibitors” (Bioorg Med Chem, 2015)
Active and inactive are the calls of the source. The rule behind the calls is not given here.

Tests used:
[1] = (§1) Inhibition of Vibrio cholerae ASADH using aspartate semialdehyde and NADP+
[2] = Selectivity index, ratio of Ki for Vibrio cholerae ASADH to KI for Streptococcus pneumoniae ASADH
Summary of the method: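 Recombinant S. pneumoniae and V. cholerae ASADH, stored at -20 °C in 50 mM HEPES pH 7, 1 mM EDTA, 1 mM DTT. Reverse reaction run at r.t. in 120 mM CHES pH 8.6, 200 mM KCl, with 1.5 mM NADP, 20 mM phosphate, and ASA at 0.15 mM (sp) or 0.3 mM (vc). Enzyme was 30 μg ml−1. NADPH formation was read at 340 nm. Serially diluted inhibitor gave initial velocities, and Ki came from Dixon plots assuming competition with ASA. The index is vc Ki divided by sp Ki.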

[3] = Inhibition of Streptococcus pneumoniae ASADH using aspartate semialdehyde and NADP+
Summary of the method: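 Recombinant enzyme, stored at -20 °C in 50 mM HEPES pH 7, 1 mM EDTA, 1 mM DTT. Reverse reaction run at room temperature in 120 mM CHES pH 8.6, 200 mM KCl, with 0.15 mM ASA, 1.5 mM NADP and 20 mM phosphate; 30 μg ml−1 enzyme starts it. NADPH formation read at 340 nm. Inhibitor serially diluted; Ki from Dixon plot of initial velocities, assuming competition with ASA.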

[4] = test system: Vibrio cholerae; assay: Inhibition of Vibrio cholerae ASADH up to 4 mM using aspartate semialdehyde and NADP+
Summary of the method: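 Recombinant V. cholerae enzyme assayed in reverse direction at r.t. in 120 mM CHES pH 8.6 with 200 mM KCl, 0.3 mM ASA, 1.5 mM NADP and 20 mM phosphate. Reaction started with 30 μg ml−1 enzyme, and NADPH formation followed at 340 nm. Inhibitor tested at concentrations up to 4 mM.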

[5] = test system: Vibrio cholerae; assay: as §1
[6] = test system: Vibrio cholerae; assay: Inhibition of Vibrio cholerae ASADH up to 2 mM using aspartate semialdehyde and NADP+
Summary of the method: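 Recombinant V. cholerae enzyme assayed in reverse direction at r.t. in 120 mM CHES pH 8.6 with 200 mM KCl, 0.3 mM ASA, 1.5 mM NADP and 20 mM phosphate. Reaction started with 30 μg ml−1 enzyme, and NADPH formation followed at 340 nm. Inhibitor tested at concentrations up to 2 mM.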

SMILES	Ki ([1]; read-out: Ki)	Ratio Ki [2]	Ki [3]	Ki [1]	inhibition [4]	inhibition [5]	inhibition [6]
NC(=O)c1ccc(CN(CC(=O)O)Cc2ccc(C(=O)O)c(C(=O)O)c2)cc1	649 µM	10	229 µM				
O=C(O)CN(Cc1cccc(C(F)(F)F)c1)Cc1ccc(C(=O)O)c(C(=O)O)c1	678 µM	10	441 µM				
Cc1cccc(CN(CC(=O)O)Cc2ccc(C(=O)O)c(C(=O)O)c2)c1	690 µM	10	430 µM				
O=C([O-])CCN(Cc1ccc(C(F)(F)F)cc1)Cc1ccc(C(=O)[O-])c(C(=O)[O-])c1.[Na+].[Na+].[Na+]			3800 µM	Not Active	inactive		
N#CCCN(CC(=O)O)Cc1ccc(C(=O)O)c(C(=O)O)c1	498 µM		220 µM				
CN(CC(=O)O)Cc1cccc(C(=O)O)c1C(=O)O			1800 µM			inactive	
O=C(O)CN(Cc1cccc(OC(F)(F)F)c1)Cc1ccc(C(=O)O)c(C(=O)O)c1	684 µM	10	427 µM				
O=C(O)CN(Cc1ccc(OC(F)(F)F)cc1)Cc1ccc(C(=O)O)c(C(=O)O)c1	663 µM	10	36 µM				
O=C(O)CN(Cc1ccc(/C=C/Cc2ccccc2)cc1)Cc1ccc(C(=O)O)c(C(=O)O)c1	1100 µM	10	476 µM				
O=C([O-])CCNCc1ccc(C(=O)[O-])c(C(=O)[O-])c1.[Na+].[Na+].[Na+]			2400 µM	Not Active			inactive
O=C(O)CN(Cc1ccc(C(=O)O)cc1)Cc1ccc(C(=O)O)c(C(=O)O)c1	635 µM	10	72 µM				
C=CCN(CC(=O)O)Cc1ccc(C(=O)O)c(C(=O)O)c1	663 µM		303 µM				
O=C([O-])CCN(Cc1ccc(Br)cc1)Cc1ccc(C(=O)[O-])c(C(=O)[O-])c1.[Na+].[Na+].[Na+]			3600 µM	Not Active	inactive		
O=C(O)c1ccc(CN[C@@H](CO)C(=O)O)cc1C(=O)O	654 µM		324 µM				
C[C@H](NCc1ccc(C(=O)O)c(C(=O)O)c1)C(=O)O	609 µM		296 µM				
O=C(O)CN(Cc1ccc(Br)cc1)Cc1ccc(C(=O)O)c(C(=O)O)c1	629 µM	10	57 µM				
O=C(O)CN(Cc1ccc(OC(F)F)cc1)Cc1ccc(C(=O)O)c(C(=O)O)c1	698 µM	10	54 µM				
Cc1ccc(CN(CC(=O)O)Cc2ccc(C(=O)O)c(C(=O)O)c2)cc1	608 µM	10	63 µM				
O=C(O)CN(Cc1ccc(C(F)(F)F)cc1)Cc1ccc(C(=O)O)c(C(=O)O)c1	628 µM	10	24 µM				
O=C(O)CNCc1ccc(C(=O)O)c(C(=O)O)c1	528 µM	2	246 µM				
O=CCN(CC(=O)O)Cc1ccc(C(=O)O)c(C(=O)O)c1	655 µM		276 µM				
O=C(O)CN(Cc1ccc(C(=O)O)c(C(=O)O)c1)Cc1ccccc1C(F)(F)F	727 µM	10	509 µM				
CN(CC(=O)O)Cc1ccc(C(=O)O)c(C(=O)O)c1	675 µM		296 µM				
O=C(O)CN(CCN1CCOCC1)Cc1ccc(C(=O)O)c(C(=O)O)c1	692 µM		176 µM				
CC(C)(C)c1ccc(CN(CC(=O)O)Cc2ccc(C(=O)O)c(C(=O)O)c2)cc1	648 µM	10	16 µM				
O=C(O)CN(Cc1cccc(Br)c1)Cc1ccc(C(=O)O)c(C(=O)O)c1	665 µM	10	442 µM				
Cc1ccccc1CN(CC(=O)O)Cc1ccc(C(=O)O)c(C(=O)O)c1	721 µM	10	524 µM				
O=C(O)CN(Cc1ccccc1)Cc1ccc(C(=O)O)c(C(=O)O)c1	696 µM		297 µM				
O=C(O)CN(Cc1ccc(C(=O)O)c(C(=O)O)c1)Cc1ccccc1Br	737 µM	10	529 µM				
O=C(O)CN(Cc1ccc(C(=O)O)c(C(=O)O)c1)Cc1ccccc1OC(F)(F)F	708 µM	10	540 µM				
